Published values from different studies.
Each line is one published result; the experiments were not run side by side.
AMY2: Pancreatic alpha-amylase (AMY2, Sus scrofa, UniProt P00690)
RORC: Nuclear receptor ROR-gamma (RORC, Homo sapiens, UniProt P51449)
SLC22A8: Organic anion transporter 3 (SLC22A8, Homo sapiens, UniProt Q8TCC7)
CDC7: Cell division cycle 7-related protein kinase (CDC7, Homo sapiens, UniProt O00311)
SIRT2: NAD-dependent protein deacetylase sirtuin-2 (SIRT2, Homo sapiens, UniProt Q8IXJ6)
FRK: Tyrosine-protein kinase FRK (FRK, Homo sapiens, UniProt P42685)
Genome polyprotein protease: Genome polyprotein, protease (Hepatitis C virus genotype 1b, UniProt Q9WMX2)
Maoa: Amine oxidase [flavin-containing] A (Maoa, Rattus norvegicus, UniProt P21396)

SMILES	target	assay	conditions	IC50 [µM]
COc1cc(N2CCN(C)CC2)ccc1Nc1ncc2c(n1)N(C)c1ccccc1C(=O)N2C	Serine/threonine-protein kinase DCLK1 (DCLK1, Homo sapiens, UniProt O15075)	enzyme activity, inhibitor, mobility shift	–	0.016
COc1cc(C=CC(=O)CC(c2ccc(N(C)C)cc2)n2ccnc2)ccc1O (centres unmarked)	AMY2	enzyme activity, inhibitor, absorbance	–	10.4
C=C(C)[C@@H]1CCC(C)=C[C@H]1c1c(O)cc(CCCCC)cc1O	Prostaglandin E synthase (PTGES, Homo sapiens, UniProt O14684)	enzyme activity, inhibitor	–	> 10
COc1cccc(S(=O)(=O)N2CCc3ccc(OCc4c(F)cccc4Cl)cc32)c1	RORC	ligand displacement, radioligand	–	0.25
O=C(O)CCc1nc(-c2ccccc2)c(-c2ccccc2)o1	SLC22A8	transporter uptake, inhibitor	–	0.87
O=S(=O)(c1ccnc(C(F)(F)F)c1)N1CCc2ccc(OCc3c(F)cccc3Cl)cc21	RORC	ligand displacement, radioligand	–	0.23
COc1ccc(S(=O)(=O)N/N=C2\C(=O)Nc3ccc([N+](=O)[O-])cc32)cc1	AMY2	enzyme activity, inhibitor	–	8.2
CC(C)[C@H](N)c1nc2cc(-c3cn[nH]n3)sc2c(=O)[nH]1	CDC7	enzyme activity, inhibitor	–	3.63
CCCCCCCCCCCCNC(=S)NCCCC[C@H](NC(=O)OCc1ccccc1)C(=O)N[C@@H](CCCCN)C(=O)N[C@@H](CCCNC(=N)N)C(N)=O	SIRT2	enzyme activity, inhibitor	–	0.09
O=C(O)CNC(=O)C(=O)O	Hypoxia-inducible factor 1-alpha inhibitor (HIF1AN, Homo sapiens, UniProt Q9NWT6)	enzyme activity, inhibitor, mass spectrometry	–	< 1
O=S(=O)(c1cccc(C(F)(F)F)c1)N1c2cc(OCc3c(F)cncc3Cl)ccc2CC1C(F)(F)F (centres unmarked)	RORC	ligand displacement, radioligand	–	0.29
O=C1NCCC12CCN(c1c(Cl)cncc1-c1ccc3cccnc3c1)CC2	Cyclin-dependent kinase 19, with cyclin C (CDK19, Homo sapiens, UniProt Q9BWU1)	ligand displacement	–	0.072
COc1cc(Cl)ccc1COc1ccc2c(c1)N(S(=O)(=O)c1cccc(C(F)(F)F)c1)CC2	RORC	ligand displacement, radioligand	–	0.35
O=C1Nc2ccccc2/C1=N/NS(=O)(=O)c1cc(Cl)cc(Cl)c1O	AMY2	enzyme activity, inhibitor	–	1.6
Cc1cc(Nc2cc(CN3CCOCC3)c3nc(C)c(Cc4ccc(Cl)cc4F)n3n2)n[nH]1	Fibroblast growth factor receptor 3 (FGFR3, Homo sapiens, UniProt P22607)	enzyme activity, inhibitor, TR-FRET	–	0.106
CC(C)[C@@H](N)c1nc2cc(-c3ccncc3F)sc2c(=O)[nH]1	CDC7	enzyme activity, inhibitor	–	1.47
O=C1Nc2ccc([N+](=O)[O-])cc2/C1=N/NS(=O)(=O)c1ccc(Cl)cc1	AMY2	enzyme activity, inhibitor	–	4.1
CNC(=O)c1cc2c(Oc3ccc(NC(=O)C4(C(=O)Nc5ccc(F)cc5)CC4)cc3)ccnc2cc1OC	FRK	enzyme activity, inhibitor, radiometric	–	0.013
CCCCCCCCCCCCNC(=S)NCCCC[C@H](NC(=O)OCc1ccccc1)C(=O)N[C@@H](Cc1c[nH]c2ccccc12)C(=O)N[C@@H](CCCNC(=N)N)C(N)=O	SIRT2	enzyme activity, inhibitor	–	0.15
O=C(O)C1=CC(=C(c2ccc(O)c(C(=O)O)c2)c2ccc(O)c(C(=O)O)c2)C=CC1=O	Flap endonuclease 1 (Homo sapiens, UniProt P39748)	enzyme activity, inhibitor, fluorescence	with preincubation	0.63
CCCCCCCCCCCCCC(=O)Oc1ccc2ccc(=O)oc2c1	DNA polymerase I, thermostable (polA, Thermus aquaticus, UniProt P19821)	enzyme activity, inhibitor	–	113
CC(C)[C@H](N)c1nc2cc(N3CCNCC3)sc2c(=O)[nH]1	CDC7	enzyme activity, inhibitor	–	> 10

SMILES	target	assay	conditions	IC50 [µM]
O=C1OC[C@H]2OC(O)[C@H](O)[C@@H](O)[C@@H]2OC(=O)c2cc(O)c(O)c(O)c2-c2c(O)c(O)c3oc(=O)c4c(c(O)c(O)c5oc(=O)c2c3c54)-c2c1cc(O)c(O)c2O (mixture of isomers)	Genome polyprotein protease	enzyme activity, inhibitor, fluorescence	–	< 0.1
COc1ccc2cc(C=NN=C3CS(=O)(=O)N(C)c4ccccc43)c(Cl)nc2c1	Maoa	enzyme activity, inhibitor, fluorescence	–	3.43
COc1cc2nccc(Oc3ccc(NC(=O)c4cc5c(n(-c6ccccc6)c4=O)CCCC5=O)nc3)c2cc1OC	FRK	enzyme activity in cells, inhibitor, ATP luminescence	–	> 0.1
CCCCCCCCCCCCNC(=S)NCCCC[C@H](NC(=O)OCc1ccccc1)C(=O)N[C@@H](Cc1c[nH]c2ccccc12)C(=O)N[C@@H](CCC(=O)O)C(N)=O	SIRT2	enzyme activity, inhibitor	–	0.1
CC(Oc1ccc2c(c1)N(S(=O)(=O)c1cccc(C(F)(F)F)c1)CC2)c1c(F)cccc1Cl (centres unmarked)	RORC	ligand displacement, radioligand	–	0.35
CC(C)(C)C(O)/C=C/c1ccc2c(c1)OCO2 (centres unmarked)	SLC22A8	transporter uptake, inhibitor	–	27.6
c1cnc(OC2CCNCC2)c(-c2nc(Cc3cccc4ncccc34)no2)c1	Glycylpeptide N-tetradecanoyltransferase (Plasmodium falciparum, UniProt Q9U419)	enzyme activity, inhibitor, fluorescence	–	0.0035
OC[C@@H]1[C@@H](O)[C@H](O)[C@@H](O)[C@@H]2O[C@H]12	Beta-glucosidase (GBA2, Homo sapiens, UniProt Q9HCG7)	enzyme activity, inhibitor	pH 5, lysate	26.7
Cc1ccc2cc(C=NN=C3CS(=O)(=O)N(C)c4ccccc43)c(Cl)nc2c1	Maoa	enzyme activity, inhibitor, fluorescence	–	1.82
Cc1cnc(-c2ccc(-c3ccc(NC(=O)Nc4c(F)cc(F)cc4F)cc3F)c3c2C(=O)NC3)[nH]1	Serine/threonine-protein kinase 3 (STK3, Homo sapiens, UniProt Q13188)	enzyme activity, inhibitor	–	0.0071
O=S(=O)(c1cccc(C(F)(F)F)c1)N1c2cc(OCc3c(F)cccc3Cl)ccc2CC1C(F)(F)F (centres unmarked)	RORC	ligand displacement, radioligand	–	0.19
O=c1oc(Cl)c(Cl)c2ccccc12	Chymotrypsinogen A (Bos taurus, UniProt P00766)	enzyme activity, inhibitor, fluorescence	–	2.8
O=S(=O)(c1cccc(C(F)(F)F)c1)N1CCc2ccc(OCc3c(Cl)cccc3C(F)(F)F)cc21	RORC	ligand displacement, radioligand	–	0.17
COc1ccc2c(Oc3ccc4c(C(=O)Nc5ccccc5N)cccc4c3)ccnc2c1	Tyrosine-protein kinase Fes/Fps (FES, Homo sapiens, UniProt P07332)	enzyme activity, inhibitor	–	> 0.5
CCCCCCCCCCCCNC(=S)NCCCC[C@H](NC(C)=O)C(=O)N[C@@H](C)C(=O)N[C@@H](CCCNC(=N)N)C(N)=O	SIRT2	enzyme activity, inhibitor	–	0.05
CC(=NN=C1CS(=O)(=O)N(C)c2ccccc21)c1ccc(C)s1	Maoa	enzyme activity, inhibitor, fluorescence	–	1.27
Cc1ccc(S(=O)(=O)Nc2ccccc2C(=O)Nc2nc(-c3cc(Cl)ccc3Cl)cs2)cc1	Genome polyprotein protease	enzyme activity, inhibitor, FRET	–	1.2
CC(C)C[C@H](NC(=O)[C@H](Cc1ccccc1)NC(=O)[C@@H](N)Cc1ccc(O)cc1)C(=O)N[C@@H](Cc1ccccc1)C(=O)N[C@@H](CCCNC(=N)N)C(=O)N1CCC[C@H]1C(=O)N[C@@H](CCCNC(=N)N)C(=O)N[C@@H](CC(N)=O)C(N)=O	Neuromedin-U receptor 1 (Mus musculus, UniProt O55040)	ligand displacement, radioligand	cell membranes	0.00038
CN1CCN(c2ccc(Nc3ncc4cc(C#N)c(=O)n(C5CCCC5)c4n3)cc2)CC1	Ribosomal protein S6 kinase alpha-1 (RPS6KA1, Homo sapiens, UniProt Q15418)	enzyme activity, inhibitor	–	0.473
O=S(=O)(c1cncc(C(F)(F)F)c1)N1CCc2ccc(OCc3c(F)cccc3Cl)cc21	RORC	ligand displacement, radioligand	–	0.29
CCCCCCCCCCCCNC(=S)NCCCC[C@H](NC(=O)OCc1ccccc1)C(=O)N[C@@H](Cc1c[nH]c2ccccc12)C(=O)N[C@@H](CCNC(=N)N)C(N)=O	SIRT2	enzyme activity, inhibitor	–	0.16
CCNC(=O)[C@H](CCCNC(=N)CCl)NC(=O)c1ccccc1	Protein-arginine deiminase type-3 (PADI3, Homo sapiens, UniProt Q9ULW8)	enzyme activity, inhibitor	–	26
